Measurements: ChEMBL document CHEMBL4043073, “Boronic Acid Modifications Enhance the Anti-Influenza A Virus Activities of Novel Quindoline Derivatives” (J Med Chem, 2017)
Calls of active or inactive are those of the source. No cut-off for these calls is given here.

Legend:
[1] = system: Influenza A virus (A/Puerto Rico/8/1934(H1N1)); experiment: Inhibition of Influenza A virus (A/Puerto Rico/8/34(H1N1)) neuraminidase using MUNANA as substrate preincubated for 30 mins followed by substrate addition measured after 30 mins by fluorescence assay relative to control
In short: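 Inactivated PR8 virus supernatant mixed with compound (10 μM) in 33 mM MES […], 4 mM CaCl2 for 30 min at 37 °C. MUNANA (20 μM) was added for 30 min at 37 °C and the reaction stopped with glycine/ethanol pH 10.7. Fluorescence read at ex 360 / em 440 nm; zanamivir 10 μM as reference; n = 3.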

[2] = system: A549; experiment: Cytotoxicity against human A549 cells at 20 uM after 48 hrs by resazurin based fluorescence method; type: cell-based; conditions: a549, 48 h
In short: (§1)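 Confluent MDCK, A549 or H1299 cells exposed in triplicate to compound for 48 h at 37 °C (A549/H1299 at 20 μM). Resazurin added to 0.2 mg/mL final for 16 h. Fluorescence read at ex 544 / em 595 nm; viability as % of untreated.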

[3] = system: NCI-H1299; experiment: Cytotoxicity against human H1299 cells at 20 uM after 48 hrs by resazurin based fluorescence method; type: cell-based; conditions: nci-h1299, 48 h; in short: as §1
[4] = system: Influenza A virus; experiment: Antiviral activity against Influenza A virus (A/Puerto Rico/8/34(H1N1)) infected in A549 cells assessed as reduction in localization of viral NP protein in nucleus at 10 uM preincubated with virus at 37 degC for 1 hr followed by viral adsorption at 4 degC for 1 hr and subsequent infection in A549 cells measured at 2 to 4 hrs post infection by FITC-staining based immunofluorescence microscopic method; type: functional, cell-based; conditions: A/Puerto Rico/8/1934(H1N1)
In short: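 PR8 (MOI 1.0) pretreated with 10 μM compound 1 h at 37 °C, adsorbed 1 h at 4 °C, then A549 cells were kept in infecting medium with 10 μM compound. Fixed with 4% paraformaldehyde at 2 or 4 h p.i., permeabilised with Triton X-100 and blocked. Anti-NP plus FITC secondary, confocal imaging; nuclear NP intensity per unit area quantified (n = 30 images).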

[5] = system: Influenza A virus; experiment: Antiviral activity against Influenza A virus (A/swine/Minnesota/02719/2009(H3N2)) infected in MDCK cells assessed as virus yeild reduction preincubated with virus at 37 degC for 1 hr followed by viral infection for 1 hr measured after 3 days by crystal violet staining based plaque assay; type: functional, cell-based
In short: (§2)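 Plaque reduction: about 50–100 PFU/well of PR8, Cal09 or Minnesota preincubated with compound (0–10 μM) 1 h at 37 °C. Mixture then adsorbed to MDCK monolayers 1 h at 4 °C. Overlay was DMEM with 1.5% agarose, DEAE-dextran and 1 μg/mL TPCK-trypsin for 3 days at 37 °C. Glutaraldehyde fix, crystal violet stain, plaque count; IC50 derived; n = 4.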

[6] = system: Influenza A virus; experiment: Antiviral activity against Influenza A virus (A/Puerto Rico/8/34(H1N1)) infected in MDCK cells assessed as reduction in virus-induced cytopathic effect after 48 hrs by crystal violet staining based assay; type: functional, cell-based; conditions: A/Puerto Rico/8/1934(H1N1)
In short: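 MDCK cells infected with PR8 at MOI 0.1; compounds added in triplicate after inoculum removal. After 48 h cells were fixed with 4% formaldehyde and stained with 0.1% crystal violet. Dye was methanol-solubilised and read at 570 nm; IC50 was the concentration halving CPE.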

[7] = system: Influenza A virus; experiment: Antiviral activity against Influenza A virus (A/Puerto Rico/8/34(H1N1)) infected in MDCK cells assessed as reduction in viral HA titer by measuring reduction in chicken RBC […] after 24 hrs by hemagglutination test; type: functional, cell-based; conditions: A/Puerto Rico/8/1934(H1N1)
In short: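 MDCK cells infected at MOI 3.0 (single-cycle) with PR8, Cal09 or swine H3N2 Minnesota, then treated with compound for 24 h. Supernatant HA titers were read by 2-fold serial dilution with an equal volume of 1% chicken RBCs, 60 min at 4 °C. Expressed as percent of untreated-cell HA titer; IC50 derived; n = 4.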

[8] = Drug uptake in human A549 cells at 20 uM after 4 hrs by DAPI staining based confocal microscopic analysis; type: ADME, cell-based; conditions: a549, 4 h
In short: (§3)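 A549 cells incubated with 20 μM compound 4 h at 37 °C, then fixed and DAPI-stained. Compound intrinsic fluorescence located by confocal microscopy.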

[9] = system: Influenza A virus; experiment: Antiviral activity against Influenza A virus (A/Puerto Rico/8/34(H1N1)) infected in Kunming mouse assessed as intact columnar epithelium in bronchiole without inflammatory cell infiltration at 10 mg/kg/day, po qd for 4 days by hematoxylin and eosin staining based assay; type: functional, organism-based; conditions: A/Puerto Rico/8/1934(H1N1)
[10] = system: Influenza A virus (A/California/04/2009(H1N1)); experiment: Antiviral activity against Influenza A virus (A/California/04/2009(H1N1)) infected in MDCK cells assessed as virus yeild reduction preincubated with virus at 37 degC for 1 hr followed by viral infection for 1 hr measured after 3 days by crystal violet staining based plaque assay; type: functional, cell-based; in short: as §2
[11] = system: Influenza A virus; experiment: Antiviral activity against Influenza A virus (A/Puerto Rico/8/34(H1N1)) infected in Kunming mouse assessed as pulmonary viral titer reduction at 10 mg/kg/day, po qd for 4 days measured on day 4 post last dose by crystal violet staining based plaque assay; type: functional, organism-based; conditions: A/Puerto Rico/8/1934(H1N1)
In short: (§4)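 Female 4-week-old Kunming mice infected intranasally with PR8 (4 HAU/mouse). Oral gavage once daily began 2 h post-inoculation; placebo control. Mice euthanised on day 4; lungs homogenised in PBS and titrated by plaque assay on cell monolayers (agarose overlay, 3 days, crystal violet).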

[12] = Selectivity index, ratio of CC50 for MDCK cells to IC50 for Influenza A virus (A/Puerto Rico/8/34(H1N1)) infected in MDCK cells by plaque assay; type: toxicity, cell-based; conditions: dog, read-out: Ratio CC50/IC50
[13] = Drug uptake in human A549 cell nucleus at 20 uM after 4 hrs by DAPI staining based confocal microscopic analysis; type: ADME; conditions: a549, 4 h; in short: as §3
[14] = system: Influenza A virus; experiment: Antiviral activity against Influenza A virus (A/Puerto Rico/8/34(H1N1)) infected in MDCK cells assessed as virus yeild reduction preincubated with virus at 37 degreeC for 1 hr followed by viral infection for 1 hr measured after 3 days by crystal violet staining based plaque assay; type: functional, cell-based; conditions: A/Puerto Rico/8/1934(H1N1); in short: as §2
[15] = Cytotoxicity against MDCK cells after 48 hrs by resazurin based fluorescence method; type: cell-based, Canis lupus familiaris; conditions: dog; in short: as §1
[16] = Selectivity index, ratio of CC50 for MDCK cells to IC50 for Influenza A virus (A/Puerto Rico/8/34(H1N1)) infected in MDCK cells assessed as reduction in virus-induced cytopathic effect; type: toxicity, cell-based; conditions: dog, read-out: Ratio CC50/IC50
[17] = system: Influenza A virus; experiment: Antiviral activity against Influenza A virus (A/Puerto Rico/8/34(H1N1)) infected in MDCK cells assessed as reduction in virus titer at 10 uM preincubated with virus for 1 hr followed by viral infection measured after 24 hrs by crystal violet staining based plaque assay; type: functional, cell-based; conditions: A/Puerto Rico/8/1934(H1N1)
In short: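 PR8 (MOI 1.0) preincubated with compound (2.5–10 μM) 1 h at 37 °C, then used to infect MDCK cells. After adsorption, medium with the same compound concentration was added. At 24 h p.i. supernatant virus titer was measured by plaque assay; n = 3.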

[18] = Drug uptake in human A549 cell cytoplasm at 20 uM after 4 hrs by DAPI staining based confocal microscopic analysis; type: ADME; conditions: a549, 4 h; in short: as §3
[19] = Drug uptake in human A549 cell membranes at 20 uM after 4 hrs by DAPI staining based confocal microscopic analysis; type: ADME; conditions: a549, 4 h; in short: as §3
[20] = system: Influenza A virus; experiment: Antiviral activity against Influenza A virus (A/Puerto Rico/8/34(H1N1)) infected in Kunming mouse assessed as intact columnar epithelium in bronchiole without inflammatory cell infiltration at 20 mg/kg/day, po qd for 4 days by hematoxylin and eosin staining based assay; type: functional, organism-based; conditions: A/Puerto Rico/8/1934(H1N1)
[21] = system: Influenza A virus; experiment: Antiviral activity against Influenza A virus (A/Puerto Rico/8/34(H1N1)) infected in Kunming mouse assessed as viral titer reduction in lungs at 20 mg/kg/day, po qd for 4 days measured on day 4 post last dose by crystal violet staining based plaque assay; type: functional, organism-based; conditions: A/Puerto Rico/8/1934(H1N1); in short: as §4
[22] = system: Influenza A virus; experiment: Antiviral activity against Influenza A virus (A/Puerto Rico/8/34(H1N1)) infected in Kunming mouse assessed as survival rate at 20 mg/kg/day, po qd for 7 days measured on day 14 post infection (reference value: 30%); type: functional; conditions: A/Puerto Rico/8/1934(H1N1)

CC(=O)N[C@H]1[C@H]([C@H](O)[C@H](O)CO)OC(C(=O)O)=C[C@@H]1NC(=N)N
inhibition [1]: > 85%

O=C(Nc1ccc(Nc2c3ccccc3nc3c2[nH]c2ccccc23)cc1)c1ccc(B(O)O)cc1
Activity [2]: Non-Toxic | Activity [3]: Non-Toxic

Nc1ccccc1Nc1c2ccccc2nc2c1[nH]c1ccccc12
Activity [4]: Active | Activity [2]: Non-Toxic | Activity [5]: Active | IC50 [6]: 47.4 µM | Activity [7]: Active | Drug uptake [8]: Active | Activity [9]: Active | Activity [10]: Active | Activity [11]: inactive | selectivity ratio [12]: 1.5 | Drug uptake [13]: Active | inhibition [1]: inactive | Activity [14]: Active | CC50 at 48 h [15]: 37.9 µM | selectivity ratio [16]: 0.8 | Activity [3]: Non-Toxic | IC50 [17]: 25.5 µM

Nc1ccc(Nc2c3ccccc3nc3c2[nH]c2ccccc23)cc1
Activity [2]: Non-Toxic | Activity [3]: Non-Toxic

Nc1cccc(Nc2c3ccccc3nc3c2[nH]c2ccccc23)c1
Activity [2]: Non-Toxic | Activity [3]: Non-Toxic

O=C(Nc1ccccc1Nc1c2ccccc2nc2c1[nH]c1ccccc12)c1ccc(B(O)O)cc1
Activity [4]: Active | Activity [2]: Non-Toxic | Activity [5]: Active | Activity [7]: Active | Drug uptake [8]: Active | Activity [9]: Active | Activity [10]: Active | Activity [11]: Active | Drug uptake [13]: Not Active | Drug uptake [18]: Active | inhibition [1]: 56% | Activity [14]: Active | Drug uptake [19]: Active | CC50 at 48 h [15]: 78.6 µM | Activity [3]: Non-Toxic | Activity [17]: Active

O=C(Nc1cccc(Nc2c3ccccc3nc3c2[nH]c2ccccc23)c1)c1ccc(B(O)O)cc1
Activity [2]: Non-Toxic | Activity [3]: Non-Toxic

O=C(Nc1ccc(Nc2c3ccccc3nc3c2[nH]c2ccccc23)cc1)c1cccc(B(O)O)c1
Activity [2]: Non-Toxic | Activity [3]: Non-Toxic

O=C(Nc1cccc(Nc2c3ccccc3nc3c2[nH]c2ccccc23)c1)c1cccc(B(O)O)c1
Activity [2]: Non-Toxic | Activity [3]: Non-Toxic

CCOC(=O)C1=C[C@@H](OC(CC)CC)[C@H](NC(C)=O)[C@@H](N)C1 [OSELTAMIVIR]
Activity [20]: Active | Activity [7]: Active | Activity [21]: Active | selectivity ratio [16]: 36.2 | survival at 20 mg/kg/day [22]: 80% | Activity [17]: Active
